Compound activity from PubChem BioAssay.
The list is not random: actives were taken first. Their share in the collection is about 7.1%.
H69AR growth 86K: proliferation blockers of H69AR lung cancer cells, primary screen, cell-based, human, 86K library; AID 598, 2007; 6% of 85,000 active; viability, % at 10 µM; H69AR lung tumor viability, ATP luminescence, 72 h; stronger effect = lower value;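 active = viability at or below 40%; inactive = viability above 40%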;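 note: multidrug resistant small cell line overexpressing MRP-1 efflux transporter; 100% = mean luminescence of untreated control wells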
HCT116 PTEN-null: growth suppression of PTEN-null HCT116, primary screen, cell-based, CellTiter-Glo; viability, % at 10 µM; HCT116 PTEN-null viability, 60 h; stronger effect = lower value; 1.2% of 140,000 active;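 active = viability at or below a set limit, 4 SD under the median of all tested compounds, cut at about 3.7% in these data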;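 note: PTEN knockout HCT116 line with beta catenin targeted HCT116 as companion control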
HUVEC inhibit: inhibitors of HUVEC proliferation, primary screen, cell-based, 384-well | 1.1% of 86,000 active | viability, % at 10 µM (by protocol) | CellTiter-Glo luminescence, 72 h; stronger effect = lower value;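 active = viability at or below 30%; inactive = viability above 30%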;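 note: 100% = median luminescence of DMSO-only cell control wells on each plate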
HCT116 bCat-KO: primary screen for growth suppressors in beta-catenin knockout HCT116 cells (colon tumor, human); AID 818, 2007; viability, % at 10 µM; 1.5% of 140,000 active; HCT116 beta-catenin knockout viability, CellTiter-Glo, 60 h; stronger effect = lower value;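 active = viability at or under a set limit, the compound median less 4 SD, cut at about 6% in these data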;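 note: 0% = Hyamine 1622 control at 20 µM and 100% = untreated cell control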
Lung fibro prol: antiproliferative effect on LL 47 fibroblasts – human, LL 47 cells, CellTiter-Glo luminescence, primary screen | LL 47 human lung fibroblast viability, ATP luminescence; stronger effect = lower value | viability, % at 10 µM | 1.1% of 85,000 active;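 active = viability at or below 50% in the single dose screen; inactive = viability above 50%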;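 note: compound exposure lasted 72 h before the ATP readout; 100% = median luminescence of untreated cell-only wells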
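Material: human lung fibroblast line LL 47, low passage; Evaluation: viability percentage against median untreated-cell control; Buffer or medium: 15% FBS in IMEM; Incubation: 72 h compound exposure at 37 °C after overnight plating; Dosing: 0.1% DMSO in all compound wells; Measured by: CellTiter-Glo luminescence.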
Cav32 inh: Cav3.2 calcium influx blockers – cell-based, Fluo-4 calcium fluorescence, FDSS, MLSMR library, primary screen; 4% of 100,000 active; AID 449739, 2010; Cav3.2-expressing cells; stronger effect = lower value; B-score at 10 µM; Voltage-dependent T-type calcium channel subunit alpha-1H (Homo sapiens), O95180;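 active = single-dose well whose peak fluorescence ratio is a statistical outlier from its plate by either plate-standardised score or position-corrected B-score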
Target sequence (O95180 whole entry, looked up): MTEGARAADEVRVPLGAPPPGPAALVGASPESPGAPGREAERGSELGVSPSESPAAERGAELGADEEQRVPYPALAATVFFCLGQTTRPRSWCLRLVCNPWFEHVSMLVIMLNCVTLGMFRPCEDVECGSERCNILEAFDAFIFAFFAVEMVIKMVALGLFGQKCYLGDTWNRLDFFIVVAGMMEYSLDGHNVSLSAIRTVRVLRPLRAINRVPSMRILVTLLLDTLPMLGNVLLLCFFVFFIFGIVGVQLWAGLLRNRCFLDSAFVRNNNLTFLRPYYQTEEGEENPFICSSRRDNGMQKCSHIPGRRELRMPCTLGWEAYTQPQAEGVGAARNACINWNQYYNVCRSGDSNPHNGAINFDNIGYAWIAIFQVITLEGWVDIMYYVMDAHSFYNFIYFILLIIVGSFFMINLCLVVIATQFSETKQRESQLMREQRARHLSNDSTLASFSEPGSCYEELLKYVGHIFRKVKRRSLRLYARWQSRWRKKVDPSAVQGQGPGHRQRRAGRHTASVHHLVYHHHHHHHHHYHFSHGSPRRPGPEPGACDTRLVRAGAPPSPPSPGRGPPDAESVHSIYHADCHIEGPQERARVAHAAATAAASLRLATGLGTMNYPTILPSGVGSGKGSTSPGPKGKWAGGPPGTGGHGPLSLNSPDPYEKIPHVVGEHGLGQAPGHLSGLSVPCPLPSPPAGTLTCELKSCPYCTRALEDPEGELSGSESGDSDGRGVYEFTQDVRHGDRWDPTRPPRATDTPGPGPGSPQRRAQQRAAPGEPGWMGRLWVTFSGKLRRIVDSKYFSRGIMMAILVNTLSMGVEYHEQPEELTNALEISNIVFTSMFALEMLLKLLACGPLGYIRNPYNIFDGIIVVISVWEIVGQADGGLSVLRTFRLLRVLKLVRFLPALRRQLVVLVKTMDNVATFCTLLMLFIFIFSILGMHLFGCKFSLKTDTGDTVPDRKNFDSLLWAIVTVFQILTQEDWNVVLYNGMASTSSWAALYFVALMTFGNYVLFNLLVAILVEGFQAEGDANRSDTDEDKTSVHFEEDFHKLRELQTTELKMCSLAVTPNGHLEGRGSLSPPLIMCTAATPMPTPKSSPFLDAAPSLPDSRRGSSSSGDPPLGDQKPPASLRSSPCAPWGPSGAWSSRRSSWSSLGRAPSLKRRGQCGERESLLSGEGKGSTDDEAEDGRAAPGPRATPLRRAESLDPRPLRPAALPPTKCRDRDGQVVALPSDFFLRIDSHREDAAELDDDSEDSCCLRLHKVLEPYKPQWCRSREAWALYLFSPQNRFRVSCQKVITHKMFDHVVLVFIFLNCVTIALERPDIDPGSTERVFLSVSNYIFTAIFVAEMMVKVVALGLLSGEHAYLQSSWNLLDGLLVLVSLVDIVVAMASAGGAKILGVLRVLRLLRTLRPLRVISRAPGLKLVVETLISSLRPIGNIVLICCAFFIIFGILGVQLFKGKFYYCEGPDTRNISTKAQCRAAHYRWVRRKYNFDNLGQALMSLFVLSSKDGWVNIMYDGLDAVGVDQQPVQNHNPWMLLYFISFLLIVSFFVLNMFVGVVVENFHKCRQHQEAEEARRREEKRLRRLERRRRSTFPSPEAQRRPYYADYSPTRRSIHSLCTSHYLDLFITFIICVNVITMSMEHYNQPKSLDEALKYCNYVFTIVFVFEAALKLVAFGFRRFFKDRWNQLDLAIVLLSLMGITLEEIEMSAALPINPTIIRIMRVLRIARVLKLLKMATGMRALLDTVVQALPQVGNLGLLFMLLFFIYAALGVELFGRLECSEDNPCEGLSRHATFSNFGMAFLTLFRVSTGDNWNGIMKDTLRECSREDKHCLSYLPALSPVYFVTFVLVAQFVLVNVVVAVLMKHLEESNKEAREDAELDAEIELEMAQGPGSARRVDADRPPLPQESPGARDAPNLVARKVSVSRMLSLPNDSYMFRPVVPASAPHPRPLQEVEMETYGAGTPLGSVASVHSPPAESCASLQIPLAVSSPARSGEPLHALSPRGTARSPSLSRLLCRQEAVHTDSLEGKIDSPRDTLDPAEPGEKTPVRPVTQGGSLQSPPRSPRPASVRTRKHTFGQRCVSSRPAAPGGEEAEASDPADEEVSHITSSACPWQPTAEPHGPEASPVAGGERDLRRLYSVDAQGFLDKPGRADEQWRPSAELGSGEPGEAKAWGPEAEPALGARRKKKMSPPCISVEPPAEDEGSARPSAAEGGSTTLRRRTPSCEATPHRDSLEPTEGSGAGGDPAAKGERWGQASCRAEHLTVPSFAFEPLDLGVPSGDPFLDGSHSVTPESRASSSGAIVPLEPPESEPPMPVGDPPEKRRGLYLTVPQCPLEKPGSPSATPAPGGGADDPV
Numbers without * were called inactive; . = no result given.

SMILES	H69AR growth 86K	HCT116 PTEN-null	HUVEC inhibit	HCT116 bCat-KO	Lung fibro prol	Cav32 inh
COc1ccc(CCNC(=O)Cn2cc(C(F)(F)F)cc(Cl)c2=O)cc1	.	98.2	.	95.9	.	.
C/C(=N\O)c1ccc2c3ccccc3n(C)c2c1	94.9	88.4	24.4*	83.9	95.5	-0.841
Cc1ccc2oc(=O)n(Cc3ccccc3OC(C)C)c2c1	.	67.6	88.1	66.4	95.8	-6*
COC(=O)c1cc(N2C(=O)C3C(C2=O)C2(C)C=CC3(C)O2)ccc1Cl (centres undefined)	0.7*	90.2	61.2	89.9	58.0	2.08
CCN(C(=O)c1ccc2c(Cl)c3c(nc2c1)CCC3)c1cccc(C)c1	.	76.3	.	74.1	.	-5.58*
O=C1CCCC2=C1C1c3ccccc3C(=O)N1c1ccc(C(=O)c3ccccc3)cc1N2 (centres undefined)	20.8*	28.9	49.5	39.7	106.6	-0.472
c1cnc2ccc(C(c3nnnn3C3CCCC3)N3CCN(c4nc5ccccc5s4)CC3)cc2c1 (centres undefined)	79.4	64.2	93.7	83.7	92.2	-3.86*
N#CC1=C(N)n2c(s/c(=C\c3cccs3)c2=O)=C(C#N)C1c1cccs1 (centres undefined)	.	72.8	.	86.3	.	.
O=C(Nc1cc(C(F)(F)F)cc(C(F)(F)F)c1)c1ccc(Cn2cc(C(F)(F)F)ccc2=O)cc1	.	77.8	.	78.5	.	-6.67*
COc1ccc(NC(=S)NCCSc2ccc(C)cc2)c(OC)c1	.	.	.	.	.	-6.51*
CC1=C/C(=N\Nc2ccccc2[N+](=O)[O-])CC(C)(C)C1	.	80.7	.	83.3	.	.
O=C(CC(SCCO)c1ccc2c(c1)OCO2)c1cccs1 (centres undefined)	4.3*	10.2	94.8	7.2	.	-0.525
Cc1ccc(N2CCN(CCc3nc4cc(NC(=O)c5ccco5)ccc4n3C)CC2)cc1	6.6*	66.2	95.6	64.7	97.2	.
CCCN(CC1CC1)S(=O)(=O)c1ccc(-n2cnnn2)c(OC)c1	73.0	101.8	94.8	89.3	99.1	0.713
COc1cc(NC(=O)Cn2nc(C(F)(F)F)c(Br)c2C)cc([N+](=O)[O-])c1	.	27.8	.	40.4	.	.
COc1ccc(CCN2C(=O)C(O)=C(C(=O)c3ccco3)C2c2cccs2)cc1OC (centres undefined)	94.7	88.7	99.9	87.3	98.6	-0.687
Cc1onc(-c2c(F)cccc2Cl)c1C(=O)Nc1sc2c(c1C(N)=O)CCC2	15.9*	15.5	69.8	22.8	76.3	-2.58
O=C(CSc1nc2ccccc2o1)Nc1ccc(N2CCOCC2)c(Cl)c1	92.8	80.9	106.3	94.0	97.0	-3.76*
COc1cccc(-c2csc(N3CCN(C(=O)NC45CC6CC(CC(C6)C4)C5)CC3)n2)c1	80.5	58.8	79.2	56.6	103.0	-3.31*
O=C(c1cccs1)N1CCN(Cc2ccccc2[N+](=O)[O-])CC1	.	92.3	.	83.7	.	.
Cc1ccccc1C1CC(c2ccccc2OC(F)F)Nc2ncnn21 (centres undefined)	0.6*	87.0	98.4	97.1	93.8	-4.12*
O=C1c2ccccc2C(=O)N1CCCCN(C(=O)c1cc2ccccc2oc1=O)c1ccc(F)cc1F	.	88.4	.	97.1	.	.
CC(=O)c1nn(-c2cccc(Br)c2)cc1C(=O)c1ccc2ccccc2c1	.	4.0	.	3.7*	.	-0.549
COc1cc(/C=N/NC(=O)CCn2c3ccccc3c3ccccc32)cc(OC)c1OC	.	92.7	.	95.1	.	.
CC(=O)Nc1nc(C)nc(-c2ccccc2OC(C)=O)n1	103.3	90.3	99.5	96.2	104.7	0.012
SMILES	H69AR growth 86K	HCT116 PTEN-null	HUVEC inhibit	HCT116 bCat-KO	Lung fibro prol	Cav32 inh
CC(C)(C)c1csc(SCC(=O)Nc2ccc(Cl)cn2)n1	94.8	77.6	83.4	78.3	112.8	-3.36
O=C1c2ccccc2C(=O)N1CCCCN(C(=O)c1ccco1)c1ccc(Cl)cc1	87.2	99.9	108.9	91.6	105.9	-8.47*
Oc1cnc2ccccc2c1CN1CCOCC1	91.4	103.0	80.2	95.0	95.3	0.0141
CCN(Cc1ccccc1)S(=O)(=O)c1ccc(S(=O)(=O)N(Cc2ccccn2)Cc2ccco2)cc1	22.1*	65.7	70.5	72.7	102.4	0.171
CCOc1ccc(N(CC(=O)Nc2cccc(Cl)c2)S(=O)(=O)c2c(C)noc2C)cc1	30.1*	22.8	80.3	28.3	73.3	-2.15
COc1cc(CNCCc2ccc(S(N)(=O)=O)cc2)ccc1OCC(=O)NC1CCCCC1	.	84.9	.	80.6	.	0.0459
CCOC(=O)N1CCN(C(=S)Nc2ccc3nc(N4CCN(CC)CC4)cc(C)c3c2)CC1	.	72.0	.	69.0	.	.
CCNC(=S)NNC(=O)c1cc(C2CC2)nc2ccccc12	.	87.1	.	92.2	.	.
COCCn1c(SCC(=O)N2CCCc3ccccc32)nc2cccnc21	19.0*	80.7	86.8	77.5	107.6	0.973
COc1ccccc1C(=O)OCc1c(F)cccc1Cl	.	94.0	.	87.5	.	-1.9*
COc1ccc(OC)c(C(=O)c2ccc(C(=O)Nc3cccc4ccccc34)cc2)c1	.	75.8	.	80.2	.	.
O=C(c1cc(C2CC2)nc2ccccc12)N1N=C(C(F)F)CC1(O)C(F)F (centres undefined)	74.6	85.6	111.8	78.3	98.4	-3.54
COc1ccc(C)cc1NC(=O)C(=O)N/N=C(\C)CC(=O)Nc1cccnc1	.	98.1	.	98.3	.	.
CC(C)C(O)P(=O)(OCc1ccccc1)c1ccc(N(C)C)cc1 (centres undefined)	94.7	90.5	94.3	100.6	97.3	0.247
N=c1c2c(-c3ccccc3)c(-c3ccccc3)n(Cc3ccccc3)c2ncn1CCCn1ccnc1	-0.2*	2.0*	2.3*	1.2*	2.4*	-0.449
COC(=O)c1ccc2c(=O)n(Cc3ccco3)c(SCC(=O)Nc3ccc(C)c(Cl)c3)nc2c1	8.1*	8.1	50.2	9.1	11.8*	-0.108
COC(=O)c1ccccc1NC(=O)C1CC(=O)N(c2ccc(C)cc2)C1 (centres undefined)	34.7*	57.9	76.5	66.0	96.0	0.00341
O=C(/C=C/c1ccc2c(c1)OCO2)NCCSCc1ccc(Cl)cc1Cl	.	63.1	.	59.1	.	-6.32*
CC(=O)Nc1ccccc1-c1nc2ccccc2nc1OCC(=O)c1ccc(Cl)cc1	.	86.4	.	90.7	.	.
O=C(/C=C/c1ccccc1Cl)NCc1cccs1	.	86.0	.	87.2	.	.
O=C(Oc1c(Cl)cc(Cl)c2cccnc12)N1CCCCC1	96.8	76.2	83.7	67.6	93.5	-0.345
